Measurements reported in ChEMBL document CHEMBL1157729, “Structure-activity relationship and mechanism of action studies of manzamine analogues for the control of neuroinflammation and cerebral infections” (J Med Chem, 2010).
≈ marks a conversion by molar mass, not a printed value.

Columns and labels:
Plasmodium falciparum [1] = experiment: Antiplasmodial activity against chloroquine-sensitive Plasmodium falciparum D6 after 72 hrs by LDH assay; assay type: functional, organism-based
[2] = Antineuroinflammatory activity in LPS-stimulated rat neonatal microglia assessed as inhibition of PMA-induced superoxide anion production preincubated 15 mins prior to PMA challenge measured after 70 mins; assay type: functional, cell-based
[3] = system: Mycobacterium intracellulare; experiment: Antimycobacterial activity against Mycobacterium intracellular ATCC 23068; assay type: functional, organism-based
Method in brief: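 Modified Franzblau method; samples serially diluted in 20% DMSO/saline, tested in duplicate; inoculum set by OD630; fluorescence read at 544ex/590em before and after incubation; ciprofloxacin drug control.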

[4] = system: Mycobacterium tuberculosis; experiment: Antimycobacterial activity against Mycobacterium tuberculosis H37Rv; assay type: functional, organism-based
Plasmodium falciparum [5] = experiment: Antiplasmodial activity against chloroquine-resistant Plasmodium falciparum W2 after 72 hrs by LDH assay; assay type: functional, organism-based
Cryptococcus neoformans = experiment: Antifungal activity against Cryptococcus neoformans ATCC 90113; assay type: functional, organism-based
Method in brief: (§1)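 Broth microdilution per modified CLSI method; samples serially diluted in 20% DMSO/saline, tested in duplicate; inocula set by OD630 of suspensions in incubation broth; growth read at 630 nm before and after incubation; amphotericin B drug control.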

[6] = Antineuroinflammatory activity in LPS-stimulated rat neonatal microglia assessed as drug level causing 50% PMA-induced LDH release preincubated 15 mins prior to PMA challenge measured after 70 mins; assay type: functional
Method in brief: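 Neonatal rat microglia (2 × 10^5/well) primed with E. coli LPS 0.3 ng/mL for 17 h at 35.9 °C, washed with HBSS, given compound (0.01–10 μM) or DMSO 15 min, then PMA 1 μM; LDH read spectrophotometrically after 70 min; LDH50 relative to Triton X-100 (0.1%) release; duplicates.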

Candida albicans = experiment: Antifungal activity against Candida albicans ATCC 90028; assay type: functional, organism-based; method in brief: as §1
[7] = Antineuroinflammatory activity in LPS-stimulated rat neonatal microglia assessed as inhibition of PMA-induced TXB2 production preincubated 15 mins prior to PMA challenge measured after 70 mins; assay type: functional, cell-based
Vero [8] = experiment: Cytotoxicity against african green monkey Vero cells up to 4.6 ug/mL after 48 hrs by neutral red assay; assay type: cell-based; conditions: chlorocebus sabaeus
Method in brief: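 Vero cells were seeded at 25,000 cells/well and incubated for 24 h, then exposed to serially diluted samples for 48 h. Viable cells were counted by Neutral Red assay, with doxorubicin as positive control. IC50 was taken from dose-response curves.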

Vero [9] = experiment: Cytotoxicity against african green monkey Vero cells after 48 hrs by neutral red assay; assay type: cell-based; conditions: chlorocebus sabaeus
Method in brief: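 Vero cells seeded at 25,000/well and grown 24 h, then exposed to serially diluted samples for 48 h. Viable cells measured by neutral red assay, with doxorubicin as positive control. IC50 taken from dose-response curves.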

[10] = Plasmodium falciparum, D6, 72 h, read-out: IC50
[11] = Plasmodium falciparum, W2, 72 h, read-out: IC50

Row | SMILES | IC50 (Plasmodium falciparum [1]; [10]) | IC50 [2] | IC50 [3] | MIC [4] | IC50 (Plasmodium falciparum [5]; [11]) | IC50 (Cryptococcus neoformans) | Activity [6] | IC50 (Candida albicans) | IC50 [7] | Activity (Vero [8]) | IC50 (Vero [9]) | IC50 (Plasmodium falciparum [1]) | IC50 (Plasmodium falciparum [5])
1 | CC(C)CCn1c2ccccc2c2ccnc(C3=C[C@@]4(O)CC/C=C\CCCCN5CC[C@@H]3[C@]3(C[C@@H]6/C=C\CCCCN6[C@H]34)C5)c21 [9-N-ISOPENTYLMANZAMINE A] | 2.3 µg/mL (≈ 3.72 µM) | 3200 nM | 6.5 µg/mL (≈ 10.5 µM) | 128 µg/mL (≈ 207 µM) | 3.8 µg/mL (≈ 6.14 µM) | > 20 µg/mL | >10 µM | > 20 µg/mL | 3200 nM | Non-toxic | – | – | –
2 | Cn1c2ccccc2c2ccnc(C3=C[C@@]4(O)CC/C=C\CCCCN5CC[C@@H]3[C@]3(C[C@@H]6/C=C\CCCCN6[C@H]34)C5)c21 [9-N-METHYLMANZAMINE A] | 1.9 µg/mL (≈ 3.38 µM) | > 10000 nM | > 20 µg/mL | > 64 µg/mL | 1 µg/mL (≈ 1.78 µM) | > 20 µg/mL | >10 µM | > 20 µg/mL | > 10000 nM | Non-toxic | – | – | –
3 | O=[N+]([O-])c1ccc2[nH]c3c(C4=C[C@@]5(O)CC/C=C\CCCCN6CC[C@@H]4[C@]4(C[C@@H]7/C=C\CCCCN7[C@H]45)C6)nccc3c2c1 [6-NITROMANZAMINE A] | 0.018 µg/mL (≈ 0.0303 µM) | – | 0.15 µg/mL (≈ 0.253 µM) | 1.6 µg/mL (≈ 2.69 µM) | 0.028 µg/mL (≈ 0.0472 µM) | 2.5 µg/mL (≈ 4.21 µM) | – | > 20 µg/mL | – | – | 270 µg/mL (≈ 455 µM) | – | –
4 | CCCn1c2ccccc2c2ccnc(C3=C[C@@]4(O)CC/C=C\CCCCN5CC[C@@H]3[C@]3(C[C@@H]6/C=C\CCCCN6[C@H]34)C5)c21 [9-N-PROPYLMANZAMINE A] | 0.69 µg/mL (≈ 1.17 µM) | 3000 nM | 2 µg/mL (≈ 3.38 µM) | 37 µg/mL (≈ 62.6 µM) | 0.74 µg/mL (≈ 1.25 µM) | > 20 µg/mL | >10 µM | > 20 µg/mL | > 10000 nM | – | 3.7 µg/mL (≈ 6.26 µM) | – | –
5 | CCCCn1c2ccccc2c2ccnc(C3=C[C@@]4(O)CC/C=C\CCCCN5CC[C@@H]3[C@]3(C[C@@H]6/C=C\CCCCN6[C@H]34)C5)c21 [9-N-BUTYLMANZAMINE A] | 0.33 µg/mL (≈ 0.546 µM) | 120 nM | > 20 µg/mL | 128 µg/mL (≈ 212 µM) | 1.3 µg/mL (≈ 2.15 µM) | > 20 µg/mL | >10 µM | > 20 µg/mL | 400 nM | – | 2 µg/mL (≈ 3.31 µM) | – | –
6 | CC(=O)Oc1cccc2c1[nH]c1c(C3=C[C@@]4(O)CC/C=C\CCCCN5CC[C@@H]3[C@]3(C[C@@H]6/C=C\CCCCN6[C@H]34)C5)nccc12 [8-ACETOXYMANZAMINE A] | 0.029 µg/mL (≈ 0.0478 µM) | – | – | – | – | – | – | – | – | – | 670 µg/mL (≈ 1100 µM) | – | –
7 | CC(C)(C)Cn1c2ccccc2c2ccnc(C3=C[C@@]4(O)CC/C=C\CCCCN5CC[C@@H]3[C@]3(C[C@@H]6/C=C\CCCCN6[C@H]34)C5)c21 [9-N-NEOPENTYLMANZAMINE A] | 2.4 µg/mL (≈ 3.88 µM) | 70 nM | 0.5 µg/mL (≈ 0.808 µM) | 4 µg/mL (≈ 6.46 µM) | 2.8 µg/mL (≈ 4.52 µM) | 4 µg/mL (≈ 6.46 µM) | >10 µM | 7 µg/mL (≈ 11.3 µM) | 70 nM | – | 0.7 µg/mL (≈ 1.13 µM) | – | –
8 | COc1ccc2[nH]c3c(C4=C[C@@]5(O)CC/C=C\CCCCN6CC[C@@H]4[C@]4(C[C@@H]7/C=C\CCCCN7[C@H]45)C6)nccc3c2c1 [6-METHOXYMANZAMINE A] | 0.028 µg/mL (≈ 0.0484 µM) | 100 nM | 0.8 µg/mL (≈ 1.38 µM) | > 64 µg/mL | 0.058 µg/mL (≈ 0.1 µM) | 3 µg/mL (≈ 5.18 µM) | >10 µM | 5 µg/mL (≈ 8.64 µM) | 110 nM | – | 0.5 µg/mL (≈ 0.864 µM) | – | –
9 | CCn1c2ccccc2c2ccnc(C3=C[C@@]4(O)CC/C=C\CCCCN5CC[C@@H]3[C@]3(C[C@@H]6/C=C\CCCCN6[C@H]34)C5)c21 [9-N-ETHYLMANZAMINE A] | 0.14 µg/mL (≈ 0.243 µM) | 9700 nM | 0.5 µg/mL (≈ 0.867 µM) | > 128 µg/mL | 0.47 µg/mL (≈ 0.815 µM) | 10 µg/mL (≈ 17.3 µM) | >10 µM | 20 µg/mL (≈ 34.7 µM) | > 10000 nM | – | 1.5 µg/mL (≈ 2.6 µM) | – | –
10 | O=C1CC[C@H]2C[C@]34CN5CCCC/C=C\CC[C@](O)(C=C(c6nccc7c6[nH]c6c(O)cccc67)[C@@H]3CC5)[C@@H]4N2CC/C1=C/c1c(Cl)cccc1Cl | – | – | > 20 µg/mL | > 64 µg/mL | – | > 20 µg/mL | – | > 20 µg/mL | – | Non-toxic | – | Not Active | Not Active
11 | COc1ccc2[nH]c3c(c2c1)CCNC3C1=C[C@@]2(O)CC/C=C\CCCCN3CC[C@@H]1[C@]1(C[C@@H]4/C=C\CCCCN4[C@H]12)C3 (stereo not given in full) | 0.057 µg/mL (≈ 0.0978 µM) | 2200 nM | 0.2 µg/mL (≈ 0.343 µM) | > 64 µg/mL | 0.064 µg/mL (≈ 0.11 µM) | 2 µg/mL (≈ 3.43 µM) | 3 µM | > 20 µg/mL | 1650 nM | – | 0.2 µg/mL (≈ 0.343 µM) | – | –
12 | COc1cccc(/C=C2/CCN3[C@@H](CCC2=O)C[C@]24CN5CCCC/C=C\CC[C@](O)(C=C(c6nccc7c6[nH]c6c(O)cccc67)[C@@H]2CC5)[C@H]34)c1 | – | – | > 20 µg/mL | > 64 µg/mL | – | > 20 µg/mL | – | > 20 µg/mL | – | Non-toxic | – | Not Active | Not Active
13 | CN1CCc2c([nH]c3ccccc23)C1C1=C[C@@]2(O)CC/C=C\CCCCN3CC[C@@H]1[C@]1(C[C@@H]4/C=C\CCCCN4[C@H]12)C3 (stereo not given in full) | 0.31 µg/mL (≈ 0.547 µM) | > 10000 nM | 0.7 µg/mL (≈ 1.23 µM) | > 64 µg/mL | 0.44 µg/mL (≈ 0.776 µM) | 6 µg/mL (≈ 10.6 µM) | 8 µM | > 20 µg/mL | 12200 nM | Non-toxic | – | – | –
14 | COc1ccc(/C=C2/CCN3[C@@H](CCC2=O)C[C@]24CN5CCCC/C=C\CC[C@](O)(C=C(c6nccc7c6[nH]c6c(O)cccc67)[C@@H]2CC5)[C@H]34)cc1 | – | – | > 20 µg/mL | > 64 µg/mL | – | > 20 µg/mL | – | > 20 µg/mL | – | Non-toxic | – | Not Active | Not Active
